Data from ChEMBL document CHEMBL1153436, “2-Pyridyl P1'-substituted symmetry-based human immunodeficiency virus protease inhibitors (A-792611 and A-790742) with potential for convenient dosing and reduced side effects” (J Med Chem, 2009).

Experiments:
[1] = test system: Human immunodeficiency virus 1; experiment: Antiviral activity against wild-type HIV1 pNL4-3 infected in human MT4 cells after 5 days by MTT assay in presence of 50% human serum; assay type: functional, organism-based; details: Human immunodeficiency virus 1, MT4, 120 h
[2] = test system: Human immunodeficiency virus 1; experiment: Fold resistance, ratio of EC50 for HIV1 bearing protease gene with A17 mutation to EC50 for wild-type HIV1 pNL4-3; assay type: functional
In short: (§1)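 HIV-1 A17 mutant clone carrying protease mutations L10F, V32I, M46I, I47V, Q58E and I84V, generated by in vitro serial passage under LPV/RTV. EC50 was determined in MT-4 cells. Wild-type reference strain was HIV-1 pNL4-3.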

[3] = test system: Human immunodeficiency virus 1; experiment: Antiviral activity against HIV1 bearing protease gene with A17 mutation infected in human MT4 cells after 5 days by MTT assay; assay type: functional, organism-based; details: Human immunodeficiency virus 1, MT4, 120 h; in short: as §1
[4] = test system: Human immunodeficiency virus 1; experiment: Antiviral activity against wild-type HIV1 pNL4-3 infected in human MT4 cells after 5 days by MTT assay; assay type: functional, organism-based; details: Human immunodeficiency virus 1, MT4, 120 h
[5] = Oral bioavailability in Sprague-Dawley rat at 5 mg/kg; assay type: ADME, organism-based; details: in vivo
In short: (§2)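 Male Sprague-Dawley-derived rats (n = 3) dosed iv or by oral gavage with 5 mg/mL solutions in 5% dextrose containing 20% ethanol, 30% propylene glycol and methanesulfonic acid equivalents. Plasma was sampled at 10 time points over 8 h, extracted into ethyl acetate/hexane and analysed by reversed-phase HPLC with internal standard. AUC in µg·h/mL.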

[6] = Half life in Sprague-Dawley rat at 5 mg/kg, iv; assay type: ADME, organism-based; set-up: dose 5 mg/kg, route intravenous; details: in vivo; in short: as §2
[7] = AUC in Sprague-Dawley rat at 5 mg/kg, po; assay type: ADME, organism-based; set-up: dose 5 mg/kg, route oral; details: plasma; in short: as §2
[8] = AUC in Sprague-Dawley rat at 5 mg/kg, po in presence of ritonavir; assay type: ADME, organism-based; set-up: dose 5 mg/kg, route oral; details: plasma; in short: as §2
[9] = Clearance in Sprague-Dawley rat at 5 mg/kg, iv; assay type: ADME, organism-based; set-up: dose 5 mg/kg, route intravenous; details: in vivo; in short: as §2

Row | Structure (SMILES) | EC50 [1] | Ratio EC50 [2] | EC50 [3] | EC50 [4] | bioavailability [5] | half-life [6] | AUC [7] | AUC [8] | clearance [9]
1 | COC(=O)N[C@H](C(=O)N[C@H](Cc1ccc(-c2ccccn2)cc1)C[C@H](O)[C@H](Cc1ccccc1)NC(=O)[C@@H](N1CCN(Cc2cccc(C)n2)C1=O)C(C)(C)C)C(C)(C)C | 27 nM | 4 | 21 nM | 5 nM | – | – | – | – | –
2 | COC(=O)N[C@H](C(=O)N[C@H](Cc1ccc(-c2ccccn2)cc1)C[C@H](O)[C@H](Cc1ccccc1)NC(=O)[C@@H](N1CCN(Cc2cccc(C(C)(C)C)n2)C1=O)C(C)(C)C)C(C)(C)C | 311 nM | 10 | 151 nM | 15 nM | – | – | – | – | –
3 | COC(=O)N[C@H](C(=O)N[C@@H](Cc1ccc(-c2ccccn2)cc1)[C@@H](O)C[C@H](Cc1ccccc1)NC(=O)[C@@H](N1CCN(Cc2csc(C(C)C)n2)C1=O)C(C)(C)C)C(C)(C)C | 13 nM | 1 | – | 1 nM | – | – | – | – | –
4 | COC(=O)N[C@H](C(=O)N[C@@H](Cc1ccc(-c2ccccn2)cc1)[C@@H](O)C[C@H](Cc1ccccc1)NC(=O)[C@@H](N1CCN(Cc2ccccc2)C1=O)C(C)(C)C)C(C)(C)C | 10 nM | 4 | 4 nM | 1 nM | – | – | – | – | –
5 | COC(=O)N[C@H](C(=O)N[C@@H](Cc1ccc(-c2ccccn2)cc1)C[C@H](O)[C@H](Cc1ccccc1)NC(=O)[C@@H](N1CCN(Cc2csc(-c3cccnc3)n2)C1=O)C(C)(C)C)C(C)(C)C | 26 nM | 1 | – | 8 nM | 0.8% | 42 min | 20 ng·h/mL | 120 ng·h/mL | 34.2 mL/min/kg
6 | COC(=O)N[C@H](C(=O)N[C@@H](Cc1ccc(-c2ccccn2)cc1)C[C@H](O)[C@H](Cc1ccccc1)NC(=O)[C@@H](N1CCN(Cc2cccc(OC)c2)C1=O)C(C)(C)C)C(C)(C)C | 65 nM | 4 | 53 nM | 14 nM | – | – | – | – | –
7 | COC(=O)N[C@H](C(=O)N[C@@H](Cc1ccc(-c2ccccn2)cc1)C[C@H](O)[C@H](Cc1ccccc1)NC(=O)[C@@H](N1CCN(Cc2ccc(N)cc2)C1=O)C(C)(C)C)C(C)(C)C | 63 nM | 3 | 30 nM | 10 nM | – | – | – | – | –
8 | COC(=O)N[C@H](C(=O)N[C@@H](Cc1ccc(-c2ccccn2)cc1)C[C@H](O)[C@H](Cc1ccccc1)NC(=O)[C@@H](N1CCN(Cc2nc3ccccc3n2C)C1=O)C(C)(C)C)C(C)(C)C | 346 nM | <1 | 32 nM | 140 nM | – | – | – | – | –
9 | COC(=O)N[C@H](C(=O)N[C@H](Cc1ccc(-c2ccccn2)cc1)C[C@H](O)[C@H](Cc1ccccc1)NC(=O)[C@@H](N1CCN(Cc2csc(C)n2)C1=O)C(C)(C)C)C(C)(C)C | 15 nM | 4 | 12 nM | 3 nM | 5.9% | 24 min | 160 ng·h/mL | 1980 ng·h/mL | 31 mL/min/kg
10 | COC(=O)N[C@H](C(=O)N[C@@H](Cc1ccc(-c2ccccn2)cc1)[C@@H](O)C[C@H](Cc1ccccc1)NC(=O)[C@@H](N1CCN(Cc2csc(-c3cccnc3)n2)C1=O)C(C)(C)C)C(C)(C)C | 18 nM | <1 | 1 nM | 2 nM | 1.6% | 48 min | 30 ng·h/mL | 260 ng·h/mL | 46.7 mL/min/kg
11 | COC(=O)N[C@H](C(=O)N[C@@H](Cc1ccc(-c2ccccn2)cc1)[C@@H](O)C[C@H](Cc1ccccc1)NC(=O)[C@@H](N1CCN(Cc2cccc(C)n2)C1=O)C(C)(C)C)C(C)(C)C | 30 nM | 1 | – | 5 nM | – | – | – | – | –
12 | COC(=O)N[C@H](C(=O)N[C@H](Cc1ccc(-c2ccccn2)cc1)C[C@H](O)[C@H](Cc1ccccc1)NC(=O)[C@@H](N1CCN(Cc2csc(-c3cccnc3)n2)C1=O)C(C)(C)C)C(C)(C)C | 15 nM | 4 | 7 nM | 2 nM | – | – | – | – | –
13 | COC(=O)N[C@H](C(=O)N[C@@H](Cc1ccc(-c2ccccn2)cc1)C[C@H](O)[C@H](Cc1ccccc1)NC(=O)[C@@H](N1CCN(Cc2csc(C)n2)C1=O)C(C)(C)C)C(C)(C)C | 94 nM | 1 | – | 10 nM | – | – | – | – | –
14 | COC(=O)N[C@H](C(=O)N[C@@H](Cc1ccc(-c2ccccn2)cc1)C[C@H](O)[C@H](Cc1ccccc1)NC(=O)[C@@H](N1CCN(Cc2ccccc2F)C1=O)C(C)(C)C)C(C)(C)C | 36 nM | – | 88 nM | 11 nM | – | – | – | – | –
15 | COC(=O)N[C@H](C(=O)N[C@@H](Cc1ccc(-c2ccccn2)cc1)C[C@H](O)[C@H](Cc1ccccc1)NC(=O)[C@@H](N1CCN(Cc2cccc(F)c2)C1=O)C(C)(C)C)C(C)(C)C | 28 nM | 9 | 38 nM | 4 nM | – | – | – | – | –
16 | COC(=O)N[C@H](C(=O)N[C@@H](Cc1ccc(-c2ccccn2)cc1)C[C@H](O)[C@H](Cc1ccccc1)NC(=O)[C@@H](N1CCN(Cc2ccc(F)cc2)C1=O)C(C)(C)C)C(C)(C)C | 33 nM | 7 | 42 nM | 6 nM | – | – | – | – | –
17 | COC(=O)N[C@H](C(=O)N[C@@H](Cc1ccc(-c2ccccn2)cc1)[C@@H](O)C[C@H](Cc1ccccc1)NC(=O)[C@@H](N1CCN(Cc2ccnc3ccccc23)C1=O)C(C)(C)C)C(C)(C)C | 15 nM | <1 | 1 nM | 2 nM | 1.1% | 24 min | 50 ng·h/mL | 3300 ng·h/mL | 33.3 mL/min/kg
18 | COC(=O)N[C@H](C(=O)N[C@H](Cc1ccc(-c2ccccn2)cc1)C[C@H](O)[C@H](Cc1ccccc1)NC(=O)[C@@H](N1CCN(Cc2ccnc3ccccc23)C1=O)C(C)(C)C)C(C)(C)C | 21 nM | 2 | 8 nM | 5 nM | 0% | 36 min | – | 9200 ng·h/mL | 41.7 mL/min/kg
19 | COC(=O)N[C@H](C(=O)N[C@@H](Cc1ccc(-c2ccccn2)cc1)C[C@H](O)[C@H](Cc1ccccc1)NC(=O)[C@@H](N1CCN(Cc2ccnc3ccccc23)C1=O)C(C)(C)C)C(C)(C)C | 19 nM | <1 | 2 nM | 4 nM | 0.6% | 66 min | 20 ng·h/mL | 2860 ng·h/mL | 30 mL/min/kg
20 | COC(=O)N[C@H](C(=O)N[C@@H](Cc1ccc(-c2ccccn2)cc1)[C@@H](O)C[C@H](Cc1ccccc1)NC(=O)[C@@H](N1CCN(Cc2cccc(C(C)(C)O)n2)C1=O)C(C)(C)C)C(C)(C)C | 19 nM | <1 | 2 nM | 4 nM | 17% | 54 min | 880 ng·h/mL | 1820 ng·h/mL | 16.7 mL/min/kg
21 | COC(=O)N[C@H](C(=O)N[C@@H](Cc1ccc(-c2ccccn2)cc1)[C@@H](O)C[C@H](Cc1ccccc1)NC(=O)[C@@H](N1CCN(Cc2csc(C)n2)C1=O)C(C)(C)C)C(C)(C)C | 34 nM | <1 | 2 nM | 3 nM | 11.2% | 30 min | 320 ng·h/mL | 8400 ng·h/mL | 31.7 mL/min/kg
22 | COC(=O)N[C@H](C(=O)N[C@H](Cc1ccc(-c2ccccn2)cc1)C[C@H](O)[C@H](Cc1ccccc1)NC(=O)[C@@H](N1CCN(Cc2cccc(C(C)C)n2)C1=O)C(C)(C)C)C(C)(C)C | 105 nM | 4 | 66 nM | 15 nM | – | – | – | – | –
23 | COC(=O)N[C@H](C(=O)N[C@@H](Cc1ccc(-c2ccccn2)cc1)[C@@H](O)C[C@H](Cc1ccccc1)NC(=O)[C@@H](N1CCN(Cc2nc3ccccc3n2C)C1=O)C(C)(C)C)C(C)(C)C | 82 nM | <1 | 3 nM | 7 nM | – | – | – | – | –
24 | COC(=O)N[C@H](C(=O)N[C@@H](Cc1ccc(-c2ccccn2)cc1)C[C@H](O)[C@H](Cc1ccccc1)NC(=O)[C@@H](N1CCN(Cc2cccc(C(C)(C)O)n2)C1=O)C(C)(C)C)C(C)(C)C | 53 nM | – | 4 nM | 6 nM | 5.7% | 60 min | 200 ng·h/mL | 830 ng·h/mL | 23.3 mL/min/kg
25 | COC(=O)N[C@H](C(=O)N[C@@H](Cc1ccc(-c2ccccn2)cc1)C[C@H](O)[C@H](Cc1ccccc1)NC(=O)[C@@H](N1CCN(Cc2ccccc2C)C1=O)C(C)(C)C)C(C)(C)C | 30 nM | 7 | 72 nM | 10 nM | – | – | – | – | –
26 | COC(=O)N[C@H](C(=O)N[C@H](Cc1ccc(-c2ccccn2)cc1)C[C@H](O)[C@H](Cc1ccccc1)NC(=O)[C@@H](N1CCN(Cc2ccccc2)C1=O)C(C)(C)C)C(C)(C)C | 43 nM | 3 | 37 nM | 11 nM | – | – | – | – | –
27 | COC(=O)N[C@H](C(=O)N[C@H](Cc1ccc(-c2ccccn2)cc1)C[C@H](O)[C@H](Cc1ccccc1)NC(=O)[C@@H](N1CCN(Cc2nc3ccccc3n2C)C1=O)C(C)(C)C)C(C)(C)C | 33 nM | 7 | 20 nM | 3 nM | 0.1% | 42 min | – | 1170 ng·h/mL | 54 mL/min/kg
